What was measured:
Oryctolagus cuniculus [1] = species: Oryctolagus cuniculus; experiment: Concentration required to cause 50% inhibition of K+ loss from rabbit blood cells treated with [Ca2+] ionophore A-23187; format: functional
In short: (§1)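 Rabbit red cells were stored at 4 °C for up to 4 days, then suspended at ~1% hematocrit in low-K⁺ saline (0.1 mM KCl, 1 mM CaCl₂, inosine, Tris, pH 7.4) at 37 °C. They were preincubated 40–60 min with compound from DMSO stock (120 min for one; 3 min for highly lipophilic ones). A23187 2 μM was added, and K⁺ loss was read by K⁺ electrode over 3 min. Total K⁺ came from digitonin lysis, and loss was expressed as % of control. Assays were run ≥3 times, and IC50 was fitted by Hill equation (common nH, 100% maximum).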

[2] = (§2) Partition coefficient (logP); format: physicochemical; conditions: octanol/water
In short: (§3)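 Calculated, not measured, for the free base by summing Mannhold/Rekker revised hydrophobic fragmental constants.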

[3] = as §2; format: physicochemical; conditions: octanol/water; in short: as §3; remark: listed apart in the source
Oryctolagus cuniculus [4] = species: Oryctolagus cuniculus; experiment: Inhibition of K+ loss from rabbit blood cells treated with [Ca2+] ionophore A-23187.; format: functional
In short: as §1, with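 “control.” for “control. Assays were run ≥3 times, and IC50 was fitted by Hill equation (common nH, 100% maximum).”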

Row | Structure (SMILES) | IC50 (Oryctolagus cuniculus [1]) [µM] | logP [2] | logP ([3]; read-out: logP) | logP [3] | IC50 (Oryctolagus cuniculus [4]) [µM]
1 | O=C(OCCN1CCCCCC1)c1c2ccccc2cc2ccccc12 | 28 | 6.36 | 6.45 | – | –
2 | O=C(OCCN1CCCCCC1)C1(Cc2ccccc2)c2ccccc2-c2ccccc21 | – | – | 7.68 | 7.18 | 4
3 | O=C(OCCN1CCCCCC1)C1(Cc2ccc(F)cc2)c2ccccc2-c2ccccc21 | – | – | 7.92 | 7.32 | –
4 | O=C(OCCN1CCCCCC1)C1(Cc2ccc(Cl)cc2)c2ccccc2-c2ccccc21 | – | – | 8.41 | 7.89 | 2.9
5 | O=C(OCCN1CCCCCC1)c1cccc2ccccc12 | – | – | 5.16 | 5.18 | 222
6 | O=C(CC(c1ccccc1)(c1ccccc1)c1ccccc1)OCCN1CCCCCC1 | 9.3 | 7.11 | 7.65 | – | –
7 | O=C(OCCN1CCCCCC1)C(c1ccsc1)C1CCCCC1 (stereo unspecified) | – | – | 6.59 | 5.98 | 25
8 | O=C(OCCN1CCCCCC1)C(c1ccccc1)c1ccccc1 | – | – | 5.44 | 5.25 | 164
9 | O=C(NCCN1CCCCCC1)C(c1ccsc1)C1CCCCC1 (stereo unspecified) | – | – | 5.15 | 5.11 | 75
10 | O=C(OCCN1CCCCCC1)C(c1ccccc1)(c1ccccc1)c1ccccc1 | 8.2 | 6.69 | 7.14 | – | –
11 | c1ccc(C(CCOCCN2CCCCCC2)(c2ccccc2)c2ccccc2)cc1 | 5.5 | 7.35 | 7.83 | – | –
12 | O=C(CC(c1ccccc1)c1ccccc1)OCCN1CCCCCC1 | – | – | 5.96 | 5.67 | 43
13 | O=C(OCCCN1CCCCCC1)C(c1ccccc1)(c1ccccc1)c1ccccc1 | 9.2 | 6.4 | 7.65 | – | –
14 | O=C(OCCN1CCCCCC1)C(c1ccccc1)c1ccsc1 (stereo unspecified) | – | – | 5.15 | 4.9 | 47
15 | O=C(Cc1ccsc1)OCCN1CCCCCC1 | – | – | 3.45 | 3.55 | 142
16 | O=C(OCCN1CCCCCC1)C(C1CCCCC1)C1CCCCC1 | – | – | 8.33 | 6.86 | 14
17 | O=C(OCCN1CCCCCC1)C1c2ccccc2-c2ccccc21 | – | – | 5.47 | 5.24 | 42
18 | COc1ccc(CC2(C(=O)OCCN3CCCCCC3)c3ccccc3-c3ccccc32)cc1 | – | – | 7.75 | 7.09 | 2.8
19 | O=C(OCCN1CCCCCC1)C12C[C@H]3C[C@@H](C1)C[C@@H](C2)C3 | – | – | 5.6 | 4.38 | 178
20 | O=C(OCCN1CCCCCC1)C1(Cc2ccc([N+](=O)[O-])cc2)c2ccccc2-c2ccccc21 | – | – | 7.44 | 6.92 | 4.6
21 | O=C(OCCN1CCCCCC1)c1ccc2ccccc2c1 | – | – | 5.16 | 5.18 | 285
22 | C(#CCC1(Cc2ccccc2)c2ccccc2-c2ccccc21)CN1CCCCCC1 | 1.5 | 7.9 | – | 9.1 | –
23 | O=C(OCCN1CCCCCC1)C(c1ccccc1)C1CCCCC1 (stereo unspecified) | – | – | 6.88 | 5.93 | 18
24 | O=C(CC1CCCCC1)OCCN1CCCCCC1 | – | – | 5.18 | 4.93 | 290

— ChEMBL document CHEMBL1134458, “Synthesis and structure-activity relationships of cetiedil analogues as blockers of the Ca(2+)-activated K+ permeability of erythrocytes” (J Med Chem, 2001)
